Laboratory results from ChEMBL document CHEMBL1933026, “Synthesis and biological evaluation of molecular probes based on the 9-methylstreptimidone derivative DTCM-glutarimide” (Bioorg Med Chem Lett, 2012).
≈ marks a conversion by molar mass, not a printed value. Calls of active or inactive are those of the source. The calls are words filed in the database; no cut-off is given here.

Key:
RAW264.7 [1] = test: Antiinflammatory activity in mouse RAW264.7 cells assessed as inhibition of LPS-induced NO production treated for 2 hrs before LPS challenge measured after 20 hrs by Griess method; assay type: functional, cell-based
Method in brief: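 RAW264.7 macrophages grown in DMEM with 10% FBS, seeded at 1 × 10⁵ cells/ml and used next day. Pretreated with compound 2 h, then stimulated with LPS […] for 20 h. Nitrite in the medium read with Griess reagent.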

RAW264.7 [2] = test: Inhibition of LPS-induced NF-kappaB activation in mouse RAW264.7 cells at 10 ug/ml treated 2 hrs before LPS challenge measured after 30 mins by electrophoretic mobility shift assay; assay type: cell-based
Method in brief: (§1)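 RAW264.7 cells pretreated 2 h, then stimulated with LPS for 30 min. Nuclear extracts prepared by the Andrews–Faller method. 5 µg protein incubated 20 min at RT with poly(dI-dC) and a ³²P-labelled NF-κB oligonucleotide in Tris-HCl pH 7.0 buffer with NaCl, EDTA, DTT, glycerol and NP-40. Complexes resolved on a 4% native polyacrylamide gel in TBE.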

RAW264.7 [3] = test: (§2) Cytotoxicity against LPS-induced mouse RAW264.7 cells treated 2 hrs before LPS challenge measured after 20 hrs by MTT assay; assay type: cell-based; settings: Mus musculus, RAW264.7
Method in brief: (§3)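 RAW264.7 cells seeded at 1 × 10⁵ cells/ml and treated the next day with compound for 2 h, followed by LPS for 20 h. MTT solution then added and cells held 4 h at 37 °C in 5% CO₂. Viability read as absorbance at 570 nm.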

[4] = as §2; assay type: cell-based; settings: mouse, LPS-induced RAW264.7 cells; read-out: ED50; method in brief: as §3
RAW264.7 [5] = test: Inhibition of LPS-induced NF-kappaB activation in mouse RAW264.7 cells at 3 ug/ml treated 2 hrs before LPS challenge measured after 30 mins by electrophoretic mobility shift assay; assay type: cell-based; method in brief: as §1
RAW264.7 [6] = test: Antiinflammatory activity in mouse RAW264.7 cells assessed as inhibition of LPS-induced iNOS expression at 1 to 10 ug/ml treated 2 hrs before LPS challenge measured after 24 hrs by Western blotting; assay type: functional, cell-based
Method in brief: (§4)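 RAW264.7 cells in DMEM with 10% FBS. Incubated with or without compound for 2 h, then stimulated with LPS 1 µg/ml for 24 h. Total cell lysates analysed for iNOS protein by Western blotting.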

RAW264.7 [7] = test: Antiinflammatory activity in mouse RAW264.7 cells assessed as inhibition of LPS-induced iNOS expression at 0.3 to 3 ug/ml treated 2 hrs before LPS challenge measured after 24 hrs by Western blotting; assay type: functional, cell-based; method in brief: as §4

Compound	IC50 (RAW264.7 [1]) [µg/mL]	inhibition (RAW264.7 [2])	IC50 (RAW264.7 [3]) [µg/mL]	CC50 at 20 h [4] [µg/mL]	inhibition (RAW264.7 [5])	inhibition (RAW264.7 [6])	inhibition (RAW264.7 [7])
[N-]=[N+]=Nc1ccc(C(=O)NCCCCCCCCCCCCSC(=O)CC2CC(=O)NC(=O)C2)cc1	4.5 (≈ 8.73 µM)	inactive	> 30	> 30	inactive	Active	
CCCCCCCCCCCCSC(=O)CC1CC(=O)NC(=O)C1		inactive			inactive		Active

More lines, main results first:

IC50 (RAW264.7 [1]) [µg/mL]	Compound	inhibition (RAW264.7 [2])	IC50 (RAW264.7 [3]) [µg/mL]	CC50 at 20 h [4] [µg/mL]	inhibition (RAW264.7 [5])	inhibition (RAW264.7 [6])	inhibition (RAW264.7 [7])
5 (≈ 8.38 µM)	O=C(CCCC[C@@H]1SC[C@@H]2NC(=O)N[C@@H]21)NCCCCCCCCCCCCSC(=O)CC1CC(=O)NC(=O)C1	inactive	> 30	> 30	inactive	Active	
> 30	O=C(CCCC[C@@H]1SC[C@@H]2NC(=O)N[C@@H]21)NCCCCCCCCCCCCNC(=O)CC1CC(=O)NC(=O)C1			> 30			
> 30	O=C(CCCC[C@@H]1SC[C@@H]2NC(=O)N[C@@H]21)NCCSC(=O)CC1CC(=O)NC(=O)C1			> 30			
